According to ChEMBL document CHEMBL4402600, “Discovery of a Dual Tubulin Polymerization and Cell Division Cycle 20 Homologue Inhibitor via Structural Modification on Apcin” (J Med Chem, 2020):
pIC50, pKd: −log10 of the molar value. The source made the active and inactive calls. No cut-off for these calls is given here.

Columns and labels:
OVCAR-3 = experiment: Cytotoxicity in human OVCAR3 cells assessed as reduction in cell viability incubated for 48 hrs by MTT assay; type: functional, cell-based; conditions: OVCAR-3, 48 h
Procedure, shortened: (§1)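 Cells grown at 37°C, 5% CO₂ (HepG2, OVCAR-3, Caov-3 in DMEM + 10% FBS; A549, HeLa, A375, MCF-7 in RPMI 1640 + 10% FBS). Seeded at 4-5×10³/well in triplicate, adhered overnight, exposed to 0.03–300 μM (DMSO <0.1%) for 48 h. MTT added for 4 h, formazan dissolved in DMSO, absorbance read. IC50 from dose–response curves, mean ± SD of at least three independent experiments.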

MCF7 = experiment: Cytotoxicity in human MCF7 cells assessed as reduction in cell viability incubated for 48 hrs by MTT assay; type: functional, cell-based; conditions: MCF7, 48 h; procedure, shortened: as §1
HepG2 [1] = experiment: Induction of apoptosis in human HepG2 cells assessed as increase in cleaved caspase-3 level at 30 to 100 uM incubated for 48 hrs by Western blot analysis; type: functional, cell-based
Procedure, shortened: (§2)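 HepG2 cells treated 48 h. Lysates in RIPA buffer with protease/phosphatase inhibitors; 25 μg protein run on SDS-PAGE, transferred to PVDF, blocked in 5% milk/TBST, primary antibodies overnight at 4°C (caspase-3, cleaved caspase-3, cleaved PARP), HRP secondary 1 h at room temperature, ECL detection; densitometry quantified.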

HepG2 [2] = experiment: Induction of apoptosis in human HepG2 cells assessed as early apoptotic cells level at 100 uM incubated for 24 hrs by Annexin V-FITC/PI staining based flow cytometry (reference value: 4.02%); type: functional
HepG2 [3] = experiment: Induction of apoptosis in human HepG2 cells assessed as necrotic cells level at 100 uM incubated for 24 hrs by Annexin V-FITC/PI staining based flow cytometry (reference value: 1.48%); type: functional
HeLa = experiment: Cytotoxicity in human HeLa cells assessed as reduction in cell viability incubated for 48 hrs by MTT assay; type: functional, cell-based; procedure, shortened: as §1
[4] = molecular target: T1, Cell division cycle protein 20 homolog (Homo sapiens, UniProt Q12834); experiment: Binding affinity to CDC20 (unknown origin) by SPR analysis
T1 sequence (Q12834 whole entry): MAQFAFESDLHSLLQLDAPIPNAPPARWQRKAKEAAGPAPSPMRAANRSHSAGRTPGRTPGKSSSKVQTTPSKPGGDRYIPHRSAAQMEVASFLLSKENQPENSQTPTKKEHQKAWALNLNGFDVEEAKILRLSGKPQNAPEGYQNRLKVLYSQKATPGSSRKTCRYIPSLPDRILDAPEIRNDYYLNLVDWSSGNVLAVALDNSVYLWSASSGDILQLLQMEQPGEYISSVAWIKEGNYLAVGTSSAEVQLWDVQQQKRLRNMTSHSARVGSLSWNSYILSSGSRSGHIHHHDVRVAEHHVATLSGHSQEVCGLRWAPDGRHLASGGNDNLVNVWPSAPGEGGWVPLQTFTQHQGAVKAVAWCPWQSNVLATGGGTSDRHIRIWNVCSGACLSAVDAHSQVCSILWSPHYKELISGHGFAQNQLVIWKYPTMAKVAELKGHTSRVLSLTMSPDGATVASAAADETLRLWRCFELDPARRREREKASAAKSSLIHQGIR
Procedure, shortened: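 Recombinant human Cdc20 (>95% pure) coupled by EDC/NHS to an acid-coupling chip; PBS pH 7.4 running buffer. Compounds injected as a gradient dilution series starting at 200 μM, 120-140 s association, 160 s dissociation. Steady-state values plotted against concentration; K_D from a one-to-one / single-site model.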

HepG2 [5] = experiment: Cytotoxicity in human HepG2 cells assessed as reduction in cell viability incubated for 48 hrs by MTT assay; type: functional, cell-based; conditions: HepG2, 48 h; procedure, shortened: as §1
HepG2 [6] = experiment: Induction of apoptosis in human HepG2 cells assessed as early apoptotic cells level at 300 uM incubated for 24 hrs by Annexin V-FITC/PI staining based flow cytometry (reference value: 4.02%); type: functional
HepG2 [7] = experiment: Induction of apoptosis in human HepG2 cells assessed as necrotic cells level at 300 uM incubated for 24 hrs by Annexin V-FITC/PI staining based flow cytometry (reference value: 1.48%); type: functional
Caov-3 cell line = experiment: Cytotoxicity in human Caov3 cells assessed as reduction in cell viability incubated for 48 hrs by MTT assay; type: functional, cell-based; conditions: Caov-3, 48 h; procedure, shortened: as §1
HepG2 [8] = experiment: Induction of apoptosis in human HepG2 cells assessed as viable cells level at 100 uM incubated for 24 hrs by Annexin V-FITC/PI staining based flow cytometry (reference value: 89.38%); type: functional
HepG2 [9] = experiment: Inhibition of mitotic exit in human HepG2 cells assessed as increase in nuclear phosphohistone H3 levels incubated for 48 hrs by immunofluorescence assay; type: functional, cell-based
Procedure, shortened: (§3)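 HepG2 seeded at 4×10³/well, overnight adhesion, treated 48 h. Fixed 15 min in 4% formaldehyde, permeabilized with Triton X-100, BSA-blocked, anti-phospho-histone H3 (Ser10) at 4°C overnight, fluorescent anti-rabbit secondary, DAPI counterstain. Fluorescence read relative to DMSO control; PHH3-positive cells counted in random fields as % of total. At least two experiments.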

HepG2 [10] = experiment: Induction of apoptosis in human HepG2 cells assessed as increase in cleaved PARP level at 30 to 100 uM incubated for 48 hrs by Western blot analysis; type: functional, cell-based; procedure, shortened: as §2
HepG2 [11] = experiment: Induction of apoptosis in human HepG2 cells assessed as late apoptotic cells level at 100 uM incubated for 24 hrs by Annexin V-FITC/PI staining based flow cytometry (reference value: 5.12%); type: functional
A-375 = experiment: Cytotoxicity in human A375 cells assessed as reduction in cell viability incubated for 48 hrs by MTT assay; type: functional, cell-based; conditions: A-375, 48 h; procedure, shortened: as §1
HepG2 [12] = experiment: Induction of apoptosis in human HepG2 cells assessed as late apoptotic cells level at 300 uM incubated for 24 hrs by Annexin V-FITC/PI staining based flow cytometry (reference value: 5.12%); type: functional
A549 = experiment: Cytotoxicity in human A549 cells assessed as reduction in cell viability incubated for 48 hrs by MTT assay; type: functional, cell-based; conditions: A549, 48 h; procedure, shortened: as §1
HepG2 [13] = experiment: Inhibition of mitotic exit in human HepG2 cells assessed as increase in nuclear phosphohistone H3 levels at 10 to 100 uM incubated for 48 hrs by relative to control
[14] = molecular target: T1, Cell division cycle protein 20 homolog; experiment: Inhibition of CDC20 in human HepG2 cells assessed as increase in Bim protein levels at 100 uM incubated for 48 hrs by Western blot Analysis; type: cell-based
Procedure, shortened: (§4)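 HepG2 lysates in RIPA buffer with protease/phosphatase inhibitors; 25 μg protein by SDS-PAGE/PVDF, blocked in 5% milk/TBST, primary antibodies overnight at 4°C (Cyclin A2, Cyclin B1, Bim, Aurora A, Skp2), HRP secondary 1 h at room temperature, ECL; bands quantified by densitometry.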

HepG2 [15] = experiment: Induction of apoptosis in human HepG2 cells assessed as viable cells level at 300 uM incubated for 24 hrs by Annexin V-FITC/PI staining based flow cytometry (reference value: 89.38%); type: functional
[16] = molecular target: T1, Cell division cycle protein 20 homolog; experiment: Inhibition of CDC20 in human HepG2 cells assessed as increase in stability of Bim protein at 30 uM measured after 2 to 8 hrs by Western blot Analysis; type: cell-based
Procedure, shortened: (§5)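 Time course in HepG2: cyclin B1, Aurora A, Bim and cleaved PARP examined by Western blot at 1, 2, 4, 8 and 12 h after adding 30 μM compound; lysis in RIPA with inhibitors, 25 μg protein per lane, ECL detection.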

HepG2 [17] = experiment: Inhibition of mitotic exit in human HepG2 cells assessed as increase in nuclear phosphohistone H3 levels at 3 to 30 uM incubated for 48 hrs by Western blot analysis relative to control; type: functional, cell-based
[18] = molecular target: Fizzy-related protein homolog (Homo sapiens) (UniProt Q9UM11); experiment: Inhibition of CDH1 in human HepG2 cells assessed as effect on Aurora A protein expression at 30 uM incubated for 48 hrs by Western blot Analysis; type: cell-based; procedure, shortened: as §4
Fizzy-related protein homolog (Homo sapiens), sequence (Q9UM11 whole entry): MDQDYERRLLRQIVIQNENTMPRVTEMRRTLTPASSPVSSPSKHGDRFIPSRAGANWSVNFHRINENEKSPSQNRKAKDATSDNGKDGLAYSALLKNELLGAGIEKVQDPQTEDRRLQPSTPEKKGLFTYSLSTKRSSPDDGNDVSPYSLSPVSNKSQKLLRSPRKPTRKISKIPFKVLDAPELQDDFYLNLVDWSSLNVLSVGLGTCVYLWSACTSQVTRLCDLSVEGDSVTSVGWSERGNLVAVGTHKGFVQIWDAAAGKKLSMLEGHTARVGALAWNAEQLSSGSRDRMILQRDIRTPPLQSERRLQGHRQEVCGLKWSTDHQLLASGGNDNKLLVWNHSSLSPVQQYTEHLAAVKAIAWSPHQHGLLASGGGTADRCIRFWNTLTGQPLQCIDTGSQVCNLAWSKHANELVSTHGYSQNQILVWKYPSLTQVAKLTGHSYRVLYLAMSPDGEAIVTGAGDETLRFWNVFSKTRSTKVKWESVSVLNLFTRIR

HepG2 [19] = experiment: Induction of apoptosis in human HepG2 cells assessed as increase in cleaved PARP level at 3 to 30 uM incubated for 48 hrs by Western blot analysis; type: functional, cell-based; procedure, shortened: as §2
[20] = molecular target: T1, Cell division cycle protein 20 homolog; experiment: Inhibition of CDC20 in human HepG2 cells assessed as increase in Aurora A protein degradation at 30 uM measured after 1 to 12 hrs by Western blot analysis; type: cell-based; procedure, shortened: as §5
[21] = molecular target: T1, Cell division cycle protein 20 homolog; experiment: Inhibition of CDC20 in human HepG2 cells assessed as increase in stability of Bim protein at 30 uM measured after 1 to 12 hrs by Western blot Analysis
[22] = molecular target: T1, Cell division cycle protein 20 homolog; experiment: Inhibition of CDC20 in human HepG2 cells assessed as increase in stability of cyclin B1 protein at 30 uM measured after 2 to 8 hrs by Western blot Analysis; type: cell-based; procedure, shortened: as §5
[23] = molecular target: T1, Cell division cycle protein 20 homolog; experiment: Inhibition of CDC20 in human HepG2 cells assessed as increase in Bim protein levels at 30 uM incubated for 48 hrs by Western blot Analysis; type: cell-based; procedure, shortened: as §4
[24] = molecular target: Fizzy-related protein homolog (Homo sapiens) (UniProt Q9UM11); experiment: Inhibition of CDH1 in human HepG2 cells assessed as effect on Skp2 protein expression at 30 uM incubated for 48 hrs by Western blot Analysis; type: cell-based; procedure, shortened: as §4
[25] = molecular target: T1, Cell division cycle protein 20 homolog; experiment: Inhibition of CDC20 in human HepG2 cells assessed as decrease in cyclin B degradation at 30 uM incubated for 48 hrs by Western blot Analysis; type: cell-based; procedure, shortened: as §4
HepG2 [26] = experiment: Induction of apoptosis in human HepG2 cells assessed as increase in cleaved caspase-3 level at 3 to 30 uM incubated for 48 hrs by Western blot analysis; type: functional, cell-based; procedure, shortened: as §2
HepG2 [27] = experiment: Inhibition of mitotic exit in human HepG2 cells assessed as increase in nuclear phosphohistone H3 levels at 30 uM incubated for 48 hrs by immunofluorescence assay relative to control; type: functional; parameters: scale not given: the % may be the effect or the level left; procedure, shortened: as §3

SMILES	pIC50 (OVCAR-3)	pIC50 (MCF7)	pIC50 (HeLa)	pIC50 (HepG2 [5])	pIC50 (Caov-3 cell line)	pIC50 (A-375)	pIC50 (A549)	further results
Cc1ncc([N+](=O)[O-])n1CCOC(=O)NC(Nc1ncccn1)C(Cl)(Cl)Cl (centres undefined)	< 3.52	< 3.52	3.66	< 3.52	< 3.52	3.71	< 3.52	Activity (HepG2 [1]): Active; Activity (HepG2 [2]): 7.85%; Activity (HepG2 [3]): 2.39%; pKd [4]: 3.91; Activity (HepG2 [6]): 62.43%; Activity (HepG2 [7]): 0.73%; Activity (HepG2 [8]): 82.91%; Activity (HepG2 [9]): Dose-dependent effect; Activity (HepG2 [10]): Active; Activity (HepG2 [11]): 6.85%; Activity (HepG2 [12]): 30.02%; fold change (FC) (HepG2 [13]): 2.2; inhibition [14]: Active; Activity (HepG2 [15]): 6.82%
Cc1ncc([N+](=O)[O-])n1CCOC(=O)NC(Nc1c(Cl)nc(N)nc1Cl)C(Cl)(Cl)Cl (centres undefined)		3.80	4.20	4.59	3.96	4.47	4.25	inhibition [16]: Active; Activity (HepG2 [17]): Active; inhibition [18]: inactive; Activity (HepG2 [2]): 25.27%; Activity (HepG2 [3]): 1.08%; pKd [4]: 4.31; Activity (HepG2 [19]): Active; inhibition [20]: Active; Activity (HepG2 [8]): 64.34%; inhibition [21]: inactive; inhibition [22]: Active; Activity (HepG2 [9]): Dose-dependent effect; inhibition [23]: Active; inhibition [24]: inactive; Activity (HepG2 [11]): 9.31%; inhibition [25]: Active; Activity (HepG2 [26]): Active; Activity (HepG2 [27]): 6.9%
Cc1ncc([N+](=O)[O-])n1CCOC(=O)NC(n1cnc2c(N)nc(F)nc21)C(Cl)(Cl)Cl (centres undefined)	5.82	6.10	5.72	6.22	5.92	6.30	5.44	pKd [4]: 3.79
CCOC(=O)NC(n1cnc2c(N)nc(F)nc21)C(Cl)(Cl)Cl (centres undefined)	6.30	6.10	6.05	5.85	6.22	5.74	6.30	
O=C(NC(n1ncc2c(O)ncnc21)C(Cl)(Cl)Cl)OCCc1ccccn1 (centres undefined)	< 3.52	< 3.52	< 3.52	3.57	< 3.52	< 3.52	< 3.52	
COc1ccnc(NC(NC(=O)OCCn2c([N+](=O)[O-])cnc2C)C(Cl)(Cl)Cl)n1 (centres undefined)	3.70	3.73	3.89	4.10	3.80	4.36	3.58	
Nc1nc(N)c2ncn(C(NC(=O)OCCN3CCOCC3)C(Cl)(Cl)Cl)c2n1 (centres undefined)	4.94	3.90	4.32	5.07	4.98	4.02	4.33	
Cc1ncc([N+](=O)[O-])n1CCOC(=O)NC(Nc1nccc2ccccc12)C(Cl)(Cl)Cl (centres undefined)	4.21	< 3.52	< 3.52	4.33	4.09	4.43	< 3.52	
Cc1ncc([N+](=O)[O-])n1CCOC(=O)NC(Nc1ccncn1)C(Cl)(Cl)Cl (centres undefined)	< 3.52	< 3.52	< 3.52	< 3.52	< 3.52	5.28	< 3.52	
Cc1ncc([N+](=O)[O-])n1CCOC(=O)NC(Nc1ccc2ccccc2n1)C(Cl)(Cl)Cl (centres undefined)	4.05	4.00	5.04	4.64	4.14	4.85	4.32	
Cc1ncc([N+](=O)[O-])n1CCOC(=O)NC(n1cnc2c(NCc3ccccc3)ncnc21)C(Cl)(Cl)Cl (centres undefined)	3.61	4.02	4.14	4.48	< 3.52	< 3.52	3.83	
